Assay outcomes (PubChem)
V-ATPase pH: alters yeast V-ATPase proton transport. S. cerevisiae, pHLuorin cytosolic pH fluorescence. 350,000 tested, 0.37% active. response, % at 10 µM; in the data active = response mostly above about 7.3%, no sharp cut-off; inactive = mostly below about 5.4%; note: actives read high
Granule exo inh: blocks lytic granule exocytosis. TALL-104 LAMP-1 surface exposure, flow cytometry; cells stimulated with thapsigargin and PMA. inhibition, % at 10 µM. 360,000 tested, 0.66% active. AID 651702;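 active = inhibition above about 55%, limit read from the data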
ASAP1 inh: inhibitors of human ASAP1 ArfGAP activity | ASAP1-stimulated ARF1 GTP hydrolysis, GDP FP detection | 360,000 tested, 0.19% active | inhibition, % at 16.5 µM | AID 624377; in the data active = inhibition above about 25%;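 note: 0% = vehicle with enzyme and substrate and 100% = no enzyme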
Target sequence (Q9ULH1 325-724 limits assumed): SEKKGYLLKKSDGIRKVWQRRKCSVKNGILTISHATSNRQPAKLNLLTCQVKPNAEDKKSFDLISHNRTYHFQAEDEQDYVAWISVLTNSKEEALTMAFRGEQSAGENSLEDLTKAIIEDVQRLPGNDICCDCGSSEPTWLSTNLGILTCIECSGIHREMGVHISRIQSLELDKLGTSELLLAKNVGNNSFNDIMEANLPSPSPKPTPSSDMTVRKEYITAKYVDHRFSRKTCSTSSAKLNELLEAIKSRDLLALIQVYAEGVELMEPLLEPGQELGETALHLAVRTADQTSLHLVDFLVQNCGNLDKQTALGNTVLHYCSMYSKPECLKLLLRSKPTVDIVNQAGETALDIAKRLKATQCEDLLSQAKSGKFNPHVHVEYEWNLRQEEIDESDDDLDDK
NRP1-CendR mod: alters CendR peptide binding to human NRP-1 | O14786 | FAM-RPARPAR peptide binding to NRP-1, fluorescence polarization | inhibition, % at 25 µM | 360,000 tested, 0.85% active | AID 602438;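 active = inhibition or corrected inhibition above about 18%, plus a signal ratio from 0.5 to 1.5, limit read from the data, passing the limit was not always enough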
ARFGAP1 inh: inhibits rat ARF GTPase activating protein 1; 360,000 tested, 0.26% active; inhibition, % at 16.5 µM; AID 651572; Arfgap1-stimulated ARF1 GTP hydrolysis, GDP FP detection;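 active = inhibition above a per-plate limit, mean inhibition of low control wells plus 3 SD, cut at about 25% in these data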;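 note: 0% = DMSO wells with enzyme and 100% = wells lacking Arfgap1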
Target sequence (Q62848 1-136 limits assumed): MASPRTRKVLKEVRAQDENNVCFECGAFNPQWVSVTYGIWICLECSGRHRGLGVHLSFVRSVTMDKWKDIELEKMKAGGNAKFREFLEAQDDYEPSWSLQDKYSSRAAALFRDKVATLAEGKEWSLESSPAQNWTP
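system = rat Arfgap1 catalytic domain, aa 1-136 | technique = FP, GDP Alexa 633 tracer displaced from anti-GDP antibody, 620/688 nm | compound = one concentration, 16.5 µM, DMSO 1.26% | medium = HEPES-based buffer, pH 7.5 | timing = compound-enzyme preincubation 20 min, reaction 120 min, detection 60 min, 25 °C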
* hit, by the source's call. In the library only some 2.2% were active in any assay of this set; here they are far more common.

Results for Cc1ccc(-n2nnnc2SCC(=O)NC2CCS(=O)(=O)C2)c(C)c1 (centres undefined) ?
V-ATPase pH: -2; Granule exo inh: -6; ASAP1 inh: 2; NRP1-CendR mod: -4; ARFGAP1 inh: 10

How did CSc1ccc(S(=O)(=O)NCC(=O)OCC(=O)N2CCCC2=O)cc1[N+](=O)[O-] do in these assays?
V-ATPase pH: 1; Granule exo inh: 33; ASAP1 inh: -10; NRP1-CendR mod: -7; ARFGAP1 inh: -7

How did O=C(NCc1ccco1)c1ccc2sc([C@@H]3O[C@H](CO)[C@@H](O)[C@H]3O)nc2c1 do in these assays?
Granule exo inh: -7; ASAP1 inh: -4; NRP1-CendR mod: 17; ARFGAP1 inh: 3

Results for Cc1cccc(/C=C2/Sc3ccc(C(=O)NCCN4CCCC4)cc3NC2=O)c1 ?
V-ATPase pH: 5; Granule exo inh: 5; ASAP1 inh: -1; NRP1-CendR mod: -6; ARFGAP1 inh: 7

What do the screens show for `CCN1C[C@@H]2[C@@H]3C(=O)N(Cc4ccccc4)C(=O)[C@@H]3[C@](CC)(C1=O)N2C(=O)c1ccc(C(F)(F)F)cc1`?
V-ATPase pH: -2; Granule exo inh: -5; ASAP1 inh: -11; NRP1-CendR mod: 30*; ARFGAP1 inh: -12

What do the screens show for `C[n+]1cccc2c(Br)ccc([O-])c21`?
V-ATPase pH: 1; Granule exo inh: -5; ASAP1 inh: -7; NRP1-CendR mod: 26*; ARFGAP1 inh: 13

How did CCNC(=O)C1(C)CCCN(C(=O)c2nc(C)oc2C)C1 (centres undefined) do in these assays?
Granule exo inh: 5; ASAP1 inh: -1; NRP1-CendR mod: 24*; ARFGAP1 inh: 10

How did CCN(c1ccc(F)cc1)S(=O)(=O)c1cccc2nsnc12 do in these assays?
V-ATPase pH: 3; Granule exo inh: 12; ASAP1 inh: -4; NRP1-CendR mod: 6; ARFGAP1 inh: -2

How did COc1cccc(CN2CCNC(=O)C2CC(=O)NC2CCCCC2)c1OC (centres undefined) do in these assays?
V-ATPase pH: 2; Granule exo inh: -3; ASAP1 inh: 5; NRP1-CendR mod: 4; ARFGAP1 inh: 5

Results for O=C1C(=O)c2cccnc2-c2ncccc21 ?
Granule exo inh: 105*; ASAP1 inh: 1; NRP1-CendR mod: 27*; ARFGAP1 inh: -19

Results for Fc1ccccc1CSc1nnc(-c2cnccn2)n1Cc1ccco1 ?
V-ATPase pH: 0; Granule exo inh: -11; ASAP1 inh: -12; NRP1-CendR mod: 1; ARFGAP1 inh: -5

How did CCOC(=O)CN1C(=O)[C@]2(OCCC=C[C@H]2C)c2cc(OC)ccc21 do in these assays?
ASAP1 inh: 1; ARFGAP1 inh: 11

What do the screens show for `O=c1oc(Nc2ccccc2F)nc2ccccc12`?
V-ATPase pH: 2; Granule exo inh: 5; ASAP1 inh: -1; NRP1-CendR mod: 37*; ARFGAP1 inh: 2

Results for CC(C)(C)c1ccc(C#C[C@@H]2C=C[C@H](O)[C@@H](COC(=O)Nc3ccccc3)O2)cc1 ?
ASAP1 inh: -1; ARFGAP1 inh: 9

What do the screens show for `CC(C)(C)C(C(=O)NC1CCCC1)N1CCN(c2ncccc2C#N)CC1` (centres undefined)?
Granule exo inh: -11; ASAP1 inh: 3; NRP1-CendR mod: 30*; ARFGAP1 inh: -7

Results for COc1ccc2cc(C(=O)CS(=O)(=O)c3ccc(Cl)cc3)c(=O)oc2c1 ?
ASAP1 inh: 3; ARFGAP1 inh: -1

Results for CCOC(=O)C1(C)CCCN1C(=O)c1ccc(N(C)C)cc1 (centres undefined) ?
Granule exo inh: 12; ASAP1 inh: 4; NRP1-CendR mod: 1; ARFGAP1 inh: 0

What do the screens show for `Cc1nn(-c2ccc(Cl)c(Cl)c2)c(=O)c2ccccc12`?
V-ATPase pH: 3; Granule exo inh: 3; ASAP1 inh: -9; NRP1-CendR mod: 38*; ARFGAP1 inh: -8

What do the screens show for `C[C@H]1CCC[C@]2(O[C@H](CCO)C[C@H](O)[C@H]2O)O1`?
V-ATPase pH: 1; Granule exo inh: 4; ASAP1 inh: -7; NRP1-CendR mod: 29*; ARFGAP1 inh: -7

What do the screens show for `Cc1cc(C)nc(SCc2ccc(C(=O)N/N=C/c3cccc(O)c3O)cc2)n1`?
V-ATPase pH: 5; Granule exo inh: 1; ASAP1 inh: 7; NRP1-CendR mod: -7; ARFGAP1 inh: 6

What do the screens show for `CCOC(=O)Cn1c(-c2ccccc2)cc(SC)c(C#N)c1=O`?
V-ATPase pH: -1; Granule exo inh: 61*; ASAP1 inh: -13; NRP1-CendR mod: 13; ARFGAP1 inh: -8

How did NC(=S)N=Nc1c(O)n(CCCl)c2ccc(Cl)cc12 do in these assays?
V-ATPase pH: 1; Granule exo inh: 57*; ASAP1 inh: 11; NRP1-CendR mod: 3; ARFGAP1 inh: 4

How did COc1ccc(-c2[nH]ncc2CN(C)CCc2c(C)n[nH]c2C)c(F)c1 do in these assays?
V-ATPase pH: 0; Granule exo inh: -1; ASAP1 inh: 14; NRP1-CendR mod: 26*; ARFGAP1 inh: -2

How did COc1ccc(-c2csc(NC(=O)[C@H](C)N3C(=O)C4CC=CCC4C3=O)n2)cc1OC (some centres undefined) do in these assays?
V-ATPase pH: 3; Granule exo inh: -1; ASAP1 inh: 3; NRP1-CendR mod: -7; ARFGAP1 inh: -8

Results for CCN(CC)CCCNC(=O)c1cc2c(-c3cccc(OC)c3)nn(C)c2s1 ?
V-ATPase pH: -2; Granule exo inh: 19; ASAP1 inh: 15; NRP1-CendR mod: 5; ARFGAP1 inh: 17

Results for CCc1ccc(N(CC(=O)NC2CCCC2)C(=O)CCC(=O)Nc2ccccn2)cc1 ?
V-ATPase pH: 3; Granule exo inh: -17; ASAP1 inh: 0; NRP1-CendR mod: 4; ARFGAP1 inh: 4

How did Cc1cccc(NC(=S)N/N=C/c2cccc([N+](=O)[O-])c2)c1 do in these assays?
V-ATPase pH: -5; Granule exo inh: -3; NRP1-CendR mod: 0

How did COCC1CN(CCc2ccc(F)cc2)S(=O)(=O)c2c(OCCN3C(=O)[C@@H]4[C@H](C3=O)[C@@H]3C=C[C@H]4C3)cccc2O1 (some centres undefined) do in these assays?
ASAP1 inh: -3; ARFGAP1 inh: -8

Results for COc1ccc(S(=O)(=O)Nc2ccc3c(c2)OCO3)cc1C(=O)O ?
V-ATPase pH: -1; Granule exo inh: -2; ASAP1 inh: 0; NRP1-CendR mod: 16; ARFGAP1 inh: -15

Results for Cc1cc(-c2ccc(S(=O)(=O)N3CCN(C)CC3)s2)on1 ?
V-ATPase pH: 4; Granule exo inh: -1; ASAP1 inh: 4; NRP1-CendR mod: 12; ARFGAP1 inh: 7

How did Cc1ccc(NC=C(S(=O)(=O)c2ccccc2)S(=O)(=O)c2ccccc2)cc1 do in these assays?
V-ATPase pH: -1; Granule exo inh: 8; ASAP1 inh: 5; NRP1-CendR mod: 29*; ARFGAP1 inh: -7

What do the screens show for `O=C(NCC#CCOCc1ccccc1)c1ccccc1`?
V-ATPase pH: 4; Granule exo inh: -6; ASAP1 inh: 4; NRP1-CendR mod: -12; ARFGAP1 inh: 9
